“Also recorded” adds a separate entry of the source.
Experiments:
[1] = system: AjTRHR; assay: cAMP content; format: cell-based, Apostichopus japonicus; conditions: 10^−9–10^−5 mol/L, 30 min; HEK293T, AjTRHR-pcDNA3.1(+); Figure 4C (AjTRH7), Figure 6A (AjTRH1)
Outline: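 HEK293T cells transfected with AjTRHR-pcDNA3.1(+) or empty pcDNA3.1(+) were exposed to gradient-diluted peptide (10^−9–10^−5 mol/L) for 30 min. Cells were then washed twice in PBS and lysed, and intracellular cAMP was quantified with a commercial cAMP assay kit.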

[2] = system: AjTRHR; assay: ERK1/2 phosphorylation; format: cell-based, Apostichopus japonicus; conditions: AjTRH7 10^−6 mol/L
Outline: (§1)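 HEK293T cells (DMEM, 10% FBS, 37°C, 5% CO2) were transfected at ~70% confluence with AjTRHR-pcDNA3.1(+) or empty vector using Lipofectamine 2000. Receptor cells received 10^−6 mol/L peptide for 0, 5, 15, 30, 45 or 60 min at 37°C. Lysate protein was BCA-normalised, run on 10% SDS-PAGE, blotted to PVDF and probed for pERK1/2 (1:2 000) and total ERK1/2 (1:1 000). Bands were ECL-detected and densitometry expressed as pERK/tERK; six repetitions, mean+SEM.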

[3] = system: HEK293T cells transfected with empty pcDNA 3.1(+) vector; assay: ERK1/2 phosphorylation, empty pcDNA 3.1; format: cell-based, human; conditions: AjTRH7 10^−5 mol/L, negative control, Figure 4E
Outline: as §1

[4] = system: AjTRHR; assay: Ligand binding assays / receptor activation summary; format: cell-based, Apostichopus japonicus; conditions: for agonism at AjTRHR: bioinformatics and ligand-binding assays, cAMP/PKA-ERK/MAPK cascade and possibly Ca^2+-dependent pathway
[5] = system: Apostichopus japonicus; assay: In vivo feed intake rate; conditions: AjTRH1/AjTRH7 injection, A. japonicus
Outline: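 Sub-adult sea cucumbers (~30 g) were held in UV-sterilised filtered seawater at 18–20°C, 32 ppt and 12:12 h light/dark. They were fed ad libitum each morning with commercial feed mixed 1:3 with sea mud. Six groups were set up, each in five tanks of six animals. Test peptide in sterile seawater (0.5 or 0.05 mg/mL) or seawater alone was injected at 0.1% (v/w) via the mouth into the coelom at noon every two days, for over 25 days. Uneaten food was collected daily, dried and weighed. FI was calculated per a prior method, and tank was a random factor in linear mixed models with Tukey tests.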

[6] = system: Apostichopus japonicus; assay: In vivo weight gain rate; conditions: 0.05 mg/mL (LTG) vs 0.5 mg/mL (HTG) AjTRH7
Outline: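 Sub-adult sea cucumbers (30±5.8 g) were kept in filtered UV-sterilised seawater (18–20°C, 32 ppt, 12:12 h light/dark), six per tank and five tanks per group (30 per group), fed ad libitum each morning (commercial feed:sea mud 1:3). Peptide in sterile seawater at 0.5 or 0.05 mg/mL, or seawater alone, was injected orally into the coelom at 0.1% (v/w) every two days at noon for over 25 days. Body weight was taken at start and end to derive WGR. Analysis used linear mixed models with tank as random factor and Tukey tests.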

[7] = system: AjCCKP1; assay: In vivo relative AjCCKP1 expression in circumoral nerve ring; set-up: species or system Apostichopus japonicus; conditions: AjTRH7 0.5 mg/mL (HTG) injection; F(2,10)=6.852, P<0.05; Figure 7A
[8] = system: AjCCKP1; assay: In vivo relative AjCCKP1 expression in intestine, RT-qPCR; set-up: species or system Apostichopus japonicus; conditions: AjTRH7 0.05 mg/mL (LTG) injection; F(2,10)=8.091, P<0.05; Figure 7B
[9] = system: AjTRHR; assay: Intracellular Ca2+ mobilization; format: cell-based, Apostichopus japonicus; conditions: negative control, reverse sequence of AjTRH7; Supplementary Figure S3B
Outline: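 HEK293T cells were grown in DMEM with 10% FBS at 37°C and 5% CO2. At ~70% confluence they were transfected by lipofection with receptor-pcDNA3.1(+). Cells were loaded with 3 μmol/L Fura-2/AM for 30 min, then stimulated with peptide. Test peptides spanned 10−9–10−5 mol/L, with reversed-sequence peptide or empty-vector cells as negative controls. Fluorescence was read on a plate reader. Experiments were repeated independently at least three times.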

[10] = system: rats; conditions: obese rats, prolonged TRH administration; ref Al-Arabi & Andrews, 2006; cited from earlier work
[11] = system: rodents, such as rats and squirrels; conditions: ref Al-Arabi & Andrews, 2006, Frare et al., 2021, Puga et al., 2016, Schuhler et al., 2007, Schwartz et al., 2013, Steward et al., 2003; cited from earlier work
[12] = system: AjTRHR; assay: SRE-Luc reporter assay; format: cell-based, Apostichopus japonicus; conditions: 10^-9-10^-5 mol/L; HEK293T expressing AjTRHR; Supplementary Figure S6

pQLPGSPWKFWE [AjTRH7]
cAMP accumulation [1]: cAMP accumulation | p-ERK1/2 activity at 15 min ([2]; 15 min, 37°C, mean±SEM (n=6), F(5,10)=5.563, P<0.05, Figure 4E): markedly increased | p-ERK1/2 activity at 30 min ([2]; 30 min, 37°C, mean±SEM (n=6), F(5,10)=5.563, P<0.05, Figure 4E): markedly increased | p-ERK1/2 after the peak ([2]; after 15 min peak, up to 60 min): subsequently returning to baseline levels | p-ERK1/2 response in empty vector cells [3]: no significant responses | agonism at AjTRHR [4]: acts as an agonist for AjTRHR | food intake (summary) [5]: inhibited food intake | inhibitory effect, LTG compared with HTG (WGR context) [6]: stronger inhibitory effect in the LTG group than in the HTG group | AjCCKP1 expression in CNR [7]: significantly up-regulated | AjCCKP1 expression in intestine [8]: significantly up-regulated

EWFKWPSGPLQ
Ca2+ response to reverse peptide sequence [9]: no observable responses

thyrotropin-releasing hormone [TRH]
body weight [10]: reduced body weight | food intake [10]: suppress food intake | resting metabolic rate [10]: elevate resting metabolic rates | feeding motivation and feeding behavior [11]: suppress feeding motivation and inhibit feeding behavior

pQYFA [AjTRH1]
cAMP accumulation [1]: cAMP accumulation | Ca2+ mobilization (SRE-driven luciferase activity) [12]: no Ca^2+ mobilization was observed; also recorded: does not induce significant Ca^2+ influx | agonism at AjTRHR [4]: activates AjTRHR by increasing cAMP levels | binding to AjTRHR ([4]; inferred from receptor assays in HEK293T cells expressing AjTRHR): binds to AjTRHR | food intake (summary) [5]: inhibited food intake

Reference: publication PMC11890989 (Zoological Research, 2025)
